# Bridges are numbered along the chain shown (N, C = ends). Roman numbers before positions name the chains, in order. Where no end group is shown, it is not given here. The star is where a group is joined. X1 = O=C(CON=Cc1ccc(F)cc1)*
# What was measured:
# [1] = system: atherosclerotic plaques, VCAM-1; experiment: Ex vivo uptake of 18F-4V in excised aortas; design: species or system mouse
# [2] = system: rejected cardiac allograft, VCAM-1; experiment: 18F-4V uptake in heterotopic allograft heart transplant rejection; type: in vivo, mouse; settings: day 7 after heart transplantation
# [3] = system: infarcted myocardium, VCAM-1; experiment: 18F-4V uptake after myocardial infarction; type: in vivo, mouse; settings: mice 5 days after MI, without antibody blocking
# [4] = Biodistribution by gamma counting of harvested organs; type: in vivo; settings: mouse, iv, 150 uCi, total radioactivity
# How it was run: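 Test compound (¹⁸F-labelled peptide, 150 μCi) injected into the tail vein of 6 wild-type mice under isoflurane anaesthesia. Mice were killed at 4 h and perfused with saline. Organs and feces were harvested and counted in a gamma counter. Counts were corrected for decay and residual injection-site activity and expressed as %ID per gram tissue, mean±SEM.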
# [5] = system: VCAM-1 expression in atherosclerotic plaques; experiment: In vivo PET-CT imaging of aortic root; design: species or system mouse; settings: apoE-/- mice, PET-CT initiated 1 hour after injection, mean±SEM
substance,measurement,setting,value
"I: VHPKQHRGGSYKKK(X1) / II: VHPKQHRGGSYK / III: VHPKQHRGGSY / IV: VHPKQHRGGSY (amide I:12-IV:C, I:13-II:C, II:12-III:C) [^18F-4V]",ex vivo %IDGT in murine atheroma,"[1]; apoE-/- mice, ex vivo, mean±SEM",5.9±1.5 %IDGT
same,"uptake in the aortic root, higher in apoE-/- mice compared to wild type","[1]; excised aortas, apoE-/- vs wild-type mice, p < 0.05",312%
same,graft to background ratio after pre-injection of VCAM-1 targeted antibody,[2]; pre-injection with VCAM-1 targeted antibody,1.4
same,graft to background ratio,[2]; without antibody blocking,2.4
same,infarct activity to background ratio,[3],3.1
same,tissue uptake at 4 h,[4]; aorta,1.3 ± 0.4 %ID/g
same,tissue uptake at 4 h,[4]; bone,1.3 ± 0.4 %ID/g
same,tissue uptake at 4 h,[4]; esophagus,1.5 ± 0.5 %ID/g
same,tissue uptake at 4 h,[4]; fat,1.7 ± 0.1 %ID/g
same,dose excreted at 4 h,[4]; feces,0.2 ± 0.1%
same,tissue uptake at 4 h,[4]; heart,0.6 ± 0.2 %ID/g
same,tissue uptake at 4 h,[4]; kidney,13.2 ± 2.8 %ID/g
same,tissue uptake at 4 h,[4]; large intestine,1.4 ± 0.5 %ID/g
same,tissue uptake at 4 h,[4]; liver,3.7 ± 1.1 %ID/g
same,tissue uptake at 4 h,[4]; lung,2.2 ± 0.8 %ID/g
same,tissue uptake at 4 h,[4]; lymph node,3.7 ± 0.3 %ID/g
same,tissue uptake at 4 h,[4]; skeletal muscle,0.7 ± 0.3 %ID/g
same,tissue uptake at 4 h,[4]; skin,1.7 ± 0.6 %ID/g
same,tissue uptake at 4 h,[4]; small intestine,1.9 ± 0.4 %ID/g
same,tissue uptake at 4 h,[4]; spleen,2.1 ± 0.6 %ID/g
same,tissue uptake at 4 h,[4]; stomach,1.7 ± 1.1 %ID/g
same,tissue uptake at 4 h,[4]; thymus,0.9 ± 0.3 %ID/g
same,tissue uptake at 4 h,[4]; whole blood,1.5 ± 0.4 %ID/g
same,PET signal in murine atheroma (standard uptake value),[5],0.31±0.02 SUV
